Assay results published in article PMC5553283 (Journal of natural products, 2017).

Assays:
[1] = test system: murine xenograft models of breast cancer; conditions: systemic i.p. injection ref 23, 25; cited from earlier work
[2] = human, microsomes
[3] = Hydrolysis of the C-15 acetoxy group of AF to AJ; type: physicochemical; conditions: serum in vitro
SCC-4 xenografts = assay: Antitumor efficacy of intratumorally administered taccalonolides; type: in vivo; conditions: intratumoral
[4] = In vivo pharmacokinetic assessment in mice, plasma LC-MS; conditions: 300 µg IV, mouse plasma
Outline: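 Female athymic nude mice, 6–7 weeks, got a single 300 µg tail-vein bolus in 100 µL PBS/5% ethanol. Blood was taken by cardiac puncture under CO2 anaesthesia pre-dose, at end of infusion, 0.25, 0.5, 1 and 2 h (3–5 mice/time point). EDTA plasma (1,200 rcf, 10 min), 100 µL extracted into 1 mL cold ethyl acetate. Quantified against 1/X2-weighted linear calibration. Non-compartmental AUC by linear trapezoid, extrapolated to infinity.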

| rate of clearance (microsomal intrinsic clearance) [2] | NADPH-dependent intrinsic clearance ([2]; pH 7.4) [µL/min/mg] | Structure (SMILES) | antitumor efficacy on systemic administration [1] | NADPH-free intrinsic clearance ([2]; pH 7.4) [µL/min/mg] | hydrolysis of the C-15 acetoxy group [3] | weight loss or other toxicities (SCC-4 xenografts; two 40 µg injections on days 0 and 3) | drug in the plasma 120 min after injection [4] | effect on tumor growth (SCC-4 xenografts; 20 µg total dose) | effect on tumor growth (SCC-4 xenografts; 80 µg total dose, over the course of the trial) |
| --- | --- | --- | --- | --- | --- | --- | --- | --- | --- |
| – | – | CC(=O)O[C@@H]1[C@H]2[C@H]3[C@H]([C@H](OC(C)=O)[C@H](OC(C)=O)[C@]2(C)[C@H]2[C@H](C)[C@H]4O[C@]45OC(=O)[C@@](C)(O)[C@]5(C)[C@H]12)[C@]1(C)[C@H](C[C@@H]2O[C@@H]2[C@@H]1OC(C)=O)C(=O)[C@@H]3O [taccalonolide AF] | demonstrated antitumor efficacy | 0 | observed | no associated weight loss or other toxicities | – | – | – |
| – | – | CC(=O)O[C@H]1[C@H]2[C@H]([C@@H]3[C@@H](O)[C@@H]4[C@H]([C@H](C)[C@H]5O[C@]56OC(=O)[C@@](C)(O)[C@]46C)[C@@]3(C)[C@H]1OC(C)=O)[C@@H](O)C(=O)[C@H]1C[C@@H]3O[C@@H]3[C@H](OC(C)=O)[C@]21C [taccalonolide AJ] | no evidence of antitumor efficacy | – | – | – | no drug detectable | no inhibition of tumor growth | robust and prolonged inhibition of tumor growth |
| no clearance | 0 | CC(=O)CC(c1ccccc1)c1c(O)c2ccccc2oc1=O (centres unmarked) [warfarin] | – | 0 | – | – | – | – | – |
